# High-throughput results (PubChem BioAssay)
# Rows were chosen to be rich in hits. Some 1.9% of all compounds tested hit in one or more screens of this group.
# IDE inh – inhibitors of human insulin-degrading enzyme in cells. 320,000 compounds, 0.41% hits. P14735. HEK cells, FAbetaB cleavage, fluorescence polarization. AID 434962. inhibition, % at 5.59 µM;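 active = percent inhibition above the average of all tested compounds plus 3 SD, set per screening campaign, cut at about 16% in these data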;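 also: IDE supplied by intact live HEK cells; FP after avidin binding of uncleaved biotin substrate so inhibition keeps polarization high; 0% = DMSO wells and 100% = 60 µM reference IDE inhibitor Ii1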
# procasp7 counter – counter-screen for procaspase-3 activators: activators of human procaspase-7; P55210; recombinant procaspase-7, Ac-DEVD-pNA absorbance 405 nm; D23A/D198A/D206A triple mutant, cannot self-cleave; scale: DMSO 0, 5 µM enzyme 100; activation, % at 8.5 µM; 330,000 compounds, 0.093% hits;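 active = percent activation above the screen-wide mean plus 3 SD, cut at about 25% in these data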
#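 Assay system: Uncleavable procaspase-7 mutant enzyme / Input: 2 µM procaspase-7 mutant as dispensed / Dosing: single nominal 8.5 µM compound dose, 0.8% DMSO final / Timing: 1 h enzyme–compound preincubation and 2 h substrate reaction, both 25 °C / Detection: p-Nitroaniline absorbance at 405 nm, read at 0 and 120 min / Replication: singlicate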
# PHOSPHO1 inh – PHOSPHO1 (human) inhibition | recombinant PHOSPHO1, absorbance phosphatase assay | inhibition, % at 13.3 µM | 290,000 compounds, 1.1% hits; in the data active = inhibition above about 60%
# IDE act – IDE (human) activation, cell-based; 340,000 compounds, 0.073% hits; activation, % at 5.96 µM; AID 493087; HEK cells, FAbeta-B cleavage, fluorescence polarization; 0% vehicle, 100% cell-free pure enzyme wells; P14735;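 active = activation above the mean of all tested compounds plus 3 SD, set per screening campaign, cut at about 17% in these data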
# UBC13 inh – blocks human UBC13 polyubiquitin chain formation. P61088. TR-FRET. inhibition, % at 20 µM. 330,000 compounds, 0.47% hits. AID 485273; in the data active = inhibition above about 45%, passing the limit was not always enough
# proCasp3 act – activators of human procaspase-3 | P42574 | AID 463141 | recombinant procaspase-3 D3A, Ac-DEVD-pNA absorbance 405 nm | activation, % at 8.5 µM | 330,000 compounds, 0.11% hits;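 active = activation above the mean of all tested compounds plus 3 SD, cut at about 21% in these data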;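 also: 0% = DMSO alone and 100% = DMSO wells spiked with extra 5 µM PC-3 D3A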
#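 Assay system: Autoprocessing-dead procaspase-3 D3A mutant enzyme; also added: Ac-DEVD-pNA; doses: one concentration, 8.5 µM nominal, 0.8% DMSO; times: 1 h compound preincubation, 2 h substrate hydrolysis at 25 °C; technique: 405 nm absorbance of p-nitroaniline, reads at 0 and 120 min; measure: % activation between DMSO and enzyme-spiked controls; repeats: single replicate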
# Active calls of the source: *; nt = not tested or not shown.
SMILES,IDE inh,procasp7 counter,PHOSPHO1 inh,IDE act,UBC13 inh,proCasp3 act
CCCN(CC(=O)Nc1ccccc1OC)C(=O)CC1CCCC1,-1,9,nt,1,12,4
O=C(O)CCCN1C(=O)/C(=C\c2ccc(-c3nc4ccccc4s3)o2)SC1=S,13,-26,93*,-14,-102,-16
Cc1ccc(-n2c(N)c(C(=O)N3CCCCC3)sc2=S)cc1,5,-23,76*,3,-11,-7
COc1ccccc1-n1c(-c2ccc(NS(C)(=O)=O)cc2)n[nH]c1=S,-2,-13,88*,4,2,0
CCCNC(=O)CN1C(=O)COc2ccc(S(=O)(=O)N3CCCCCC3)cc21,5,0,40,8,-6,8
COC(=O)c1ccccc1NC(=O)CSc1nc2ncccc2[nH]1,-2,1,64*,5,1,2
O=C1c2ccccc2C(Nc2ccc(-c3nc4ccccc4[nH]3)cc2)N1Cc1ccco1 (stereo unspecified),5,8,-10,-13,-6,-6
Cn1c(CCN2CCOCC2)nc2cc(NC(=O)c3cccs3)ccc21,3,-2,64*,2,-8,3
COc1ccc(NC(=O)CSc2ncc(-c3ccc(F)cc3)n2Cc2ccco2)cc1,6,1,8,1,7,5
CCCCn1c(N)c(N(CCC(C)C)C(=O)c2oc3ccc(OCC)cc3c2C)c(=O)[nH]c1=O,-2,9,nt,-2,-9,11
Cc1cccc(C(=O)OCC(=O)NCCN2C(=O)CSC2=O)c1[N+](=O)[O-],2,4,nt,1,-3,7
c1cc2c(cc1C1=NNC(=NC3CC3)SC1)OCCO2,13,-11,21,-3,-3,-14
Clc1ccc2nc(CSc3nncn3-c3ccccc3)cn2c1,0,9,24,-3,1,2
O=C(NCc1ccccc1Cl)c1ccc(Cn2cc(C(F)(F)F)ccc2=O)cc1,4,3,65*,2,5,8
CCCCCCSc1ccc([C@@H]2[C@@H]3C(=O)N(C)C(=O)[C@@H]3[C@]3(C(=O)OC)CCCCN23)cc1OC,-1,10,nt,5,9,-1
O=c1[nH][nH]c(=S)n1-c1ccccc1C(F)(F)F,nt,nt,90*,nt,nt,nt
COc1ccc(C(=O)CSc2nnc(-c3cccnc3)n2Cc2ccco2)cc1,5,-10,92*,-11,-11,4
Cc1ccc(-c2csc(N)n2)s1,4,-17,71*,-7,23,-16
CCOC(=O)c1ccc2c(c1)n(CC)c(/C=C/N(C)c1ccccc1)[n+]2CC,-3,-9,-27,2,6,5
CC(=O)c1c(NC(=O)c2ccccc2)[nH]c(-c2ccccc2)nc1=S,5,-12,-15,1,-19,6
COCCSc1ccccc1C(=O)N1CCc2ccccc2C1,7,8,60*,1,-7,-2
C#CCOCCOCCOCCNc1nc(N2CCN(C(=O)CCCCCCCCCCNC(=O)Cn3cc(C[C@@H](C)O)nn3)CC2)nc(N2CCN(C(=O)CCCCCCCCCCNC(=O)Cn3cc(C[C@@H](C)O)nn3)CC2)n1,-3,6,nt,-2,37,-1
CC(C)c1nc(Cl)c(C#N)c2c1CSC(C)(C)C2,-1,-4,11,0,-2,2
Cc1ccc2cc3c(N)c(C(=O)N4CCOCC4)sc3nc2c1,1,0,61*,-3,-14,0
Cc1ccc(NC(=O)CCCCCN2C(=O)[C@@H]3Cc4ccccc4CN3C2=O)c(C)c1,-1,1,33,-1,0,-6
SMILES,IDE inh,procasp7 counter,PHOSPHO1 inh,IDE act,UBC13 inh,proCasp3 act
Nc1c(C(=O)N2CCOCC2)sc(=S)n1-c1ccccc1,4,-6,97*,3,4,-10
CCOCCCNC(=S)NCCCNc1nc2c(C)cc(C)cc2cc1C#N,nt,nt,32,-4,nt,nt
O=C(Nc1ccccc1)c1nnsc1S(=O)c1ccc(Cl)cc1 (stereo unspecified),9,-25,93*,-20,33,-26
CCN1CCN(c2cc(C)c3cc(NC(=S)N4CCN(c5ccccc5)CC4)ccc3n2)CC1,-6,-2,-17,20*,18,-10
Cc1cc(=O)oc2cc3oc(=O)cc(C)c3cc12,-3,-1,19,0,-1,-2
CCN(c1ccccc1)S(=O)(=O)c1ccc(Cl)c(C(=O)NCc2ccco2)c1,6,-1,nt,1,-13,8
COc1ccc(NC2CCCN(C(=O)CCN3CCOCC3)C2)cc1 (stereo unspecified),10,-10,44,3,nt,2
CCCOC(=O)c1ccc(O)c(OC)c1,-3,-8,25,-6,4,2
Cc1ccc(C2=NNC(C(O)C(O)C(O)C(O)CO)S2)cc1 (stereo unspecified),3,-5,90*,10,-14,5
CCOC(=O)c1cc(S(=O)(=O)NCc2ccc3c(c2)OCO3)cn1C,-2,-1,62*,-3,1,5
O=C(CCCCn1c(=O)[nH]c2ccccc2c1=O)NC1CCN(Cc2ccccc2)CC1,-2,12,63*,-4,28,-1
Cc1cc(OCCCN2CCCC2)ccc1Cl,0,8,35,4,5,9
S=c1[nH]nc(CSCc2ccccc2Cl)n1-c1ccccc1,-2,-9,105*,-6,-7,-9
CN(C)c1ccc(C(c2nnnn2C(C)(C)C)N2CCN(C(=O)c3ccco3)CC2)cc1 (stereo unspecified),7,-4,88*,0,-7,-10
O=C(CSc1nnc(NC(=O)C2CC2)s1)Nc1ccc(F)cc1F,-2,-1,48,2,7,4
COc1cc(C(=S)N(C)C)ccc1O,-5,-17,69*,1,-2,-12
O=C(CCc1ccccc1)NNC(=O)c1ccc(Cl)cc1,-3,1,-32,3,-1,3
CS(=O)(=O)c1ccc(C(=O)OCC(=O)N2CCCc3ccccc32)cc1,7,-3,nt,0,-2,19
CCOC(=O)c1sc(N)nc1C(C)(C)C,-1,1,19,2,4,-5
Cn1c(N)c(C#N)c2c(c1=S)COC(C)(C)C2,10,3,64*,-5,-3,-1
